Measurements taken from ChEMBL document CHEMBL5705899 (Biochem J, 2014).
Calls of active or inactive are those of the source. The rule behind the calls is not given here.

What was measured:
[1] = biological target: Serine/threonine-protein kinase ULK2 (Homo sapiens) (UniProt Q8IYT8); test: Inhibition of recombinant human ULK2 (1 to 1036 residues) expressed in baculovirus infected Sf21 cells assessed as remaining activity at 1 uM using MBP as substrate incubated for 30 mins in presence of [gamma-33P]ATP by filter binding method relative to control
[2] = biological target: Mitogen-activated protein kinase kinase kinase 14 (Homo sapiens) (UniProt Q99558); test: Inhibition of human NIK at 1 uM using RBER-CHKtide as substrate in presence of 33P-ATP by ProQinase assay
[3] = biological target: Eukaryotic translation initiation factor 2-alpha kinase 1 (Homo sapiens) (UniProt Q9BQI3); test: Inhibition of human HRI at 1 uM using casein as substrate in presence of 33P-ATP by ProQinase assay
[4] = biological target: Angiopoietin-1 receptor (Homo sapiens) (UniProt Q02763); test: Inhibition of human TIE2 at 1 uM using polyEY as substrate in presence of 33P-ATP by ProQinase assay
[5] = biological target: Hepatocyte growth factor receptor (Homo sapiens) (UniProt P08581); test: Inhibition of human MET at 1 uM using poly(Ala,Glu,Lys,Tyr) as substrate in presence of 33P-ATP by ProQinase assay
[6] = biological target: Tyrosine-protein kinase SYK (Homo sapiens) (UniProt P43405); test: Inhibition of human SYK (1 to 635 residues) at 1 uM using polyEY as substrate in presence of 33P-ATP by ProQinase assay
[7] = biological target: Proto-oncogene tyrosine-protein kinase receptor Ret (Homo sapiens) (UniProt P07949); test: Inhibition of human RET at 1 uM using polyEY as substrate in presence of 33P-ATP by ProQinase assay
[8] = biological target: Diacylglycerol kinase kappa (Homo sapiens) (UniProt Q5KSL6); test: Inhibition of DGKkappa (unknown origin) at 1 uM
[9] = biological target: Activin receptor type-2B (Homo sapiens) (UniProt Q13705); test: Inhibition of human ACVR2B at 1 uM using RB-CTF as substrate in presence of 33P-ATP by ProQinase assay
[10] = tested on: U2OS; test: Inhibition of PI3K in human U2OS cells expressing FLAG-tagged SGK3 assessed as reduction in AKT phosphorylation at T308 residues at 0.01 to 1 uM 1 hr by immunoblot analysis; format: cell-based; conditions: dose 0.01-1 µM
Outline: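 Flp-In T-REx U2OS cells were grown in McCoy medium with 10% FBS. Expression of C-terminally FLAG-tagged full-length SGK3 was induced with 0.01 mg/ml doxycycline for 24 h. Cells were treated with inhibitor for 1 h and lysed in phosphatase-inhibitor buffer. Lysates were cleared at 16000 g for 10 min at 4°C, protein was measured by Bradford, and phosphorylation was read by immunoblot with ECL detection.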

[11] = biological target: Mitogen-activated protein kinase kinase kinase kinase 5 (Homo sapiens) (UniProt Q9Y4K4); test: Inhibition of human MAP4K5 at 1 uM using casein as substrate in presence of 33P-ATP by ProQinase assay
[12] = biological target: High affinity nerve growth factor receptor (Homo sapiens) (UniProt P04629); test: Inhibition of recombinant human N-terminal His6-tagged TrkA (441 to 760 residues) expressed in baculovirus infected Sf21 cells assessed as remaining activity at 1 uM using Poly(Glu,Tyr) as substrate incubated for 30 mins in presence of [gamma-33P]ATP by filter binding method relative to control
[13] = biological target: Dual specificity protein kinase CLK2 (Homo sapiens) (UniProt P49760); test: Inhibition of human CLK2 at 1 uM using RBER-GSK3 as substrate in presence of 33P-ATP by ProQinase assay
[14] = biological target: NUAK family SNF1-like kinase 1 (Homo sapiens) (UniProt O60285); test: Inhibition of recombinant human N-terminal His6-tagged NUAK1 (2 to 660 residues) expressed in baculovirus infected Sf21 cells assessed as remaining activity at 1 uM using ALNRTSSDSALHRRR as substrate incubated for 30 mins in presence of [gamma-33P]ATP by filter binding method relative to control
[15] = biological target: Phosphorylase b kinase gamma catalytic chain, skeletal muscle/heart isoform (Homo sapiens) (UniProt Q16816); test: Inhibition of human PHKG1 at 1 uM using 3xChocktide-PKC as substrate in presence of 33P-ATP by ProQinase assay
[16] = biological target: Testis-specific serine/threonine-protein kinase 1 (Homo sapiens) (UniProt Q9BXA7); test: Inhibition of recombinant human N-terminal GST-tagged TSSK1 (1 to 367 residues) expressed in Escherichia coli assessed as remaining activity at 1 uM using KKKVSRSGLYRSPSMPENLNRPR as substrate incubated for 30 mins in presence of [gamma-33P]ATP by filter binding method relative to control
[17] = biological target: PI3K p110 beta/p85 alpha (Homo sapiens) (UniProt P27986+P42338); test: Inhibition of recombinant human N-terminal His6-tagged PI3Kbeta (1 to 1070 residues)/p85A (1 to 724 residues) expressed in baculovirus expression system at 1 uM using diC8 PIP2 as substrate incubated for 60 mins by ADP-Glo assay
[18] = biological target: Mitogen-activated protein kinase kinase kinase 2 (Homo sapiens) (UniProt Q9Y2U5); test: Inhibition of human MEKK2 at 1 uM using casein as substrate in presence of 33P-ATP by ProQinase assay
[19] = biological target: Insulin-like growth factor 1 receptor (Homo sapiens) (UniProt P08069); test: Inhibition of recombinant human N-terminal His6-tagged IGF1R (954 to 1367 residues) expressed in baculovirus infected Sf21 cells assessed as remaining activity at 1 uM using KKKSPGEYVNIEFG as substrate incubated for 30 mins in presence of [gamma-33P]ATP by filter binding method relative to control
[20] = biological target: Serine/threonine-protein kinase Chk2 (Homo sapiens) (UniProt O96017); test: Inhibition of human CHK2 at 1 uM using bio-4xCHKT as substrate in presence of 33P-ATP by ProQinase assay
[21] = biological target: CDK3/Cyclin E (Homo sapiens) (UniProt P24864+Q00526); test: Inhibition of human CDK3/CyclinE1 at 1 uM using RBER-CHKtide as substrate in presence of 33P-ATP by ProQinase assay; format: protein-complex assay
[22] = biological target: Insulin-like growth factor 1 receptor (Homo sapiens) (UniProt P08069); test: Inhibition of human IGF1R at 1 uM using polyEY as substrate in presence of 33P-ATP by ProQinase assay
[23] = biological target: STE20/SPS1-related proline-alanine-rich protein kinase (Homo sapiens) (UniProt Q9UEW8); test: Inhibition of human STK39 at 1 uM using RBER-CDC25tide as substrate in presence of 33P-ATP by ProQinase assay
[24] = biological target: Serine/threonine-protein kinase WNK1 (Homo sapiens) (UniProt Q9H4A3); test: Inhibition of recombinant human WNK1 (1 to 661 residues) expressed in baculovirus infected Sf21 cells assessed as remaining activity at 1 uM using YLRRRLSDSNF as substrate incubated for 30 mins in presence of [gamma-33P]ATP by filter binding method relative to control

Sequence of Insulin-like growth factor 1 receptor (Homo sapiens) (P08069 31-736 limits assumed): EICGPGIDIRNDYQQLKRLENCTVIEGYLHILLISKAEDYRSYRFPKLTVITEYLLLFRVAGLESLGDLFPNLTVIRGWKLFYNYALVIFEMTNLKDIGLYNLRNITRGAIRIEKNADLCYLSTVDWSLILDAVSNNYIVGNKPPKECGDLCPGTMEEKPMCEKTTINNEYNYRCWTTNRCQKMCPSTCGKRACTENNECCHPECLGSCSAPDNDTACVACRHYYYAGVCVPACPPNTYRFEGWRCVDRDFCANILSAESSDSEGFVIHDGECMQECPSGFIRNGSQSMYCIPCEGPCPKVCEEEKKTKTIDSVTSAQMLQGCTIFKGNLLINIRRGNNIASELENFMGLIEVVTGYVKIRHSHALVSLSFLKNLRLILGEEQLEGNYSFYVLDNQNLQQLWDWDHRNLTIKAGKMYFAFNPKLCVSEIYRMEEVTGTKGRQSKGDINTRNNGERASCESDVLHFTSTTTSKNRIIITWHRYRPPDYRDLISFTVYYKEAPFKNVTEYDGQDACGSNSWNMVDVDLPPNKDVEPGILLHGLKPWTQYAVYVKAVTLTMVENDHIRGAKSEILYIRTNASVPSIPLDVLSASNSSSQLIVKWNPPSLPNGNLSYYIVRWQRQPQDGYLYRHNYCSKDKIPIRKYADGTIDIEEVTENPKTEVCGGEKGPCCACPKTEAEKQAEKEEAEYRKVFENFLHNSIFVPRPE
Sequence of Insulin-like growth factor 1 receptor (Homo sapiens) (P08069 741-1367 limits assumed): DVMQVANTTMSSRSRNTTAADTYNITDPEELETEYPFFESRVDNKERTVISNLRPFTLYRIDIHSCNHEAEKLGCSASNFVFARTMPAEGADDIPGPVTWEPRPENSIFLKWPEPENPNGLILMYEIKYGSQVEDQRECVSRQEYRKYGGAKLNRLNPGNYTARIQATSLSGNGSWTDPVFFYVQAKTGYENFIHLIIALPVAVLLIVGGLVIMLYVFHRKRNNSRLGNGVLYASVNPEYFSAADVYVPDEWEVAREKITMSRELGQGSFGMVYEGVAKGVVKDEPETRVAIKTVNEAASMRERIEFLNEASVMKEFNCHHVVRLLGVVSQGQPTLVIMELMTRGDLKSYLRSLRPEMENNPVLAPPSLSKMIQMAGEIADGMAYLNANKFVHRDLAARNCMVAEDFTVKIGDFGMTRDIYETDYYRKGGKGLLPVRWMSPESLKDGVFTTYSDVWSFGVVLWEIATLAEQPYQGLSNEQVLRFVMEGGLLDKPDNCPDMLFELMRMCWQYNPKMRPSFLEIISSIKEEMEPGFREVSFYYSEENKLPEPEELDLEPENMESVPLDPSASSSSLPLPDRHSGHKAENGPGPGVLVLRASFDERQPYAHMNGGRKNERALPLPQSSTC
Sequence of Diacylglycerol kinase kappa (Homo sapiens) (Q5KSL6 whole entry): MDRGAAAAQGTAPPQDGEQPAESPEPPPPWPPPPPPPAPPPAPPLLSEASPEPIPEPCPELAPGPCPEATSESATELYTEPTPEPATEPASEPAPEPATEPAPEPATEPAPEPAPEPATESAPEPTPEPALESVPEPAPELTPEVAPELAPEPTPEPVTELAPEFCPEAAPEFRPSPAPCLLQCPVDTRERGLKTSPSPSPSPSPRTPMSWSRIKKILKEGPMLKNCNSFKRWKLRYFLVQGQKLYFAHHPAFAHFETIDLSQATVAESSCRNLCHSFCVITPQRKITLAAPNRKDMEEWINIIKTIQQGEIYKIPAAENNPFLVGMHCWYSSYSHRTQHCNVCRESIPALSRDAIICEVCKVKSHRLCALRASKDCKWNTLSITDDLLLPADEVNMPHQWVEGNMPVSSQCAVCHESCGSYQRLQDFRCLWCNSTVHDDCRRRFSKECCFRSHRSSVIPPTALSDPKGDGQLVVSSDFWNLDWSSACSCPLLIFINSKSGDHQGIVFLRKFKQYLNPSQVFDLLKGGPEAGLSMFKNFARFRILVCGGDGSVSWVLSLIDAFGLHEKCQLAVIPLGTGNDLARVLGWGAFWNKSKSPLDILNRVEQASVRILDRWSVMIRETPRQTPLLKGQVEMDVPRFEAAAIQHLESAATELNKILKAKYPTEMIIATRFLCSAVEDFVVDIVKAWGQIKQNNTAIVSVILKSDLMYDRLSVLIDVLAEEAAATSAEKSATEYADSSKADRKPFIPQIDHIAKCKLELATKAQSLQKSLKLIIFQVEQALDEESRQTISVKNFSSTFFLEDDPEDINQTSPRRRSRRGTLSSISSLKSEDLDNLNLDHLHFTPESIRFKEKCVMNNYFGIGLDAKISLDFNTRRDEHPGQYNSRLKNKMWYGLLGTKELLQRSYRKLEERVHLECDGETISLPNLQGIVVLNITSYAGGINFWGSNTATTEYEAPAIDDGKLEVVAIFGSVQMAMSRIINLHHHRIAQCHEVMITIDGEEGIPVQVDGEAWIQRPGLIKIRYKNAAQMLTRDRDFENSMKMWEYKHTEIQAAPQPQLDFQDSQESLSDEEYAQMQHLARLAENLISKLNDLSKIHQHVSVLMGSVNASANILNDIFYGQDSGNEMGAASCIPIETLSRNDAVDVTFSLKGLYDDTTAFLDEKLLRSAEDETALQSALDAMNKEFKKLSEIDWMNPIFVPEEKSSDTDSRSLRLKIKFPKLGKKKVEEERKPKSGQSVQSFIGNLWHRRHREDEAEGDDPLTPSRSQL
Sequence of Eukaryotic translation initiation factor 2-alpha kinase 1 (Homo sapiens) (Q9BQI3 whole entry): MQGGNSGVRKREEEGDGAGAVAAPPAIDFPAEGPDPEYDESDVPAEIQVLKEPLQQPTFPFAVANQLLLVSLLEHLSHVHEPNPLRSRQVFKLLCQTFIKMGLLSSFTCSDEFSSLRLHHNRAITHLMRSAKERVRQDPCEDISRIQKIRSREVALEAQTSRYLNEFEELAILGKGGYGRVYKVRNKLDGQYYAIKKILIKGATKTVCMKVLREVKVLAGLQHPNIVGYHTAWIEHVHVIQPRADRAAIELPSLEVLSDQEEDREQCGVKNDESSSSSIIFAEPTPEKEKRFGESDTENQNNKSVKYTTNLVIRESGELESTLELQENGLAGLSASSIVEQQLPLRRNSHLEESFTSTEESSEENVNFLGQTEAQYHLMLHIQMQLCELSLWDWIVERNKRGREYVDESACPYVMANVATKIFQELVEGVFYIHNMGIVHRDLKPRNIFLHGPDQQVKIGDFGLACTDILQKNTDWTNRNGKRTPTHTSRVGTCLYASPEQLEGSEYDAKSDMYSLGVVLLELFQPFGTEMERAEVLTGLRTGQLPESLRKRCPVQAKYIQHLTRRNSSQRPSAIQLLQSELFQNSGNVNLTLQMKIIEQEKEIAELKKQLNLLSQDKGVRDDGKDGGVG
Sequence of Hepatocyte growth factor receptor (Homo sapiens) (P08581 whole entry, the tested form may be a part): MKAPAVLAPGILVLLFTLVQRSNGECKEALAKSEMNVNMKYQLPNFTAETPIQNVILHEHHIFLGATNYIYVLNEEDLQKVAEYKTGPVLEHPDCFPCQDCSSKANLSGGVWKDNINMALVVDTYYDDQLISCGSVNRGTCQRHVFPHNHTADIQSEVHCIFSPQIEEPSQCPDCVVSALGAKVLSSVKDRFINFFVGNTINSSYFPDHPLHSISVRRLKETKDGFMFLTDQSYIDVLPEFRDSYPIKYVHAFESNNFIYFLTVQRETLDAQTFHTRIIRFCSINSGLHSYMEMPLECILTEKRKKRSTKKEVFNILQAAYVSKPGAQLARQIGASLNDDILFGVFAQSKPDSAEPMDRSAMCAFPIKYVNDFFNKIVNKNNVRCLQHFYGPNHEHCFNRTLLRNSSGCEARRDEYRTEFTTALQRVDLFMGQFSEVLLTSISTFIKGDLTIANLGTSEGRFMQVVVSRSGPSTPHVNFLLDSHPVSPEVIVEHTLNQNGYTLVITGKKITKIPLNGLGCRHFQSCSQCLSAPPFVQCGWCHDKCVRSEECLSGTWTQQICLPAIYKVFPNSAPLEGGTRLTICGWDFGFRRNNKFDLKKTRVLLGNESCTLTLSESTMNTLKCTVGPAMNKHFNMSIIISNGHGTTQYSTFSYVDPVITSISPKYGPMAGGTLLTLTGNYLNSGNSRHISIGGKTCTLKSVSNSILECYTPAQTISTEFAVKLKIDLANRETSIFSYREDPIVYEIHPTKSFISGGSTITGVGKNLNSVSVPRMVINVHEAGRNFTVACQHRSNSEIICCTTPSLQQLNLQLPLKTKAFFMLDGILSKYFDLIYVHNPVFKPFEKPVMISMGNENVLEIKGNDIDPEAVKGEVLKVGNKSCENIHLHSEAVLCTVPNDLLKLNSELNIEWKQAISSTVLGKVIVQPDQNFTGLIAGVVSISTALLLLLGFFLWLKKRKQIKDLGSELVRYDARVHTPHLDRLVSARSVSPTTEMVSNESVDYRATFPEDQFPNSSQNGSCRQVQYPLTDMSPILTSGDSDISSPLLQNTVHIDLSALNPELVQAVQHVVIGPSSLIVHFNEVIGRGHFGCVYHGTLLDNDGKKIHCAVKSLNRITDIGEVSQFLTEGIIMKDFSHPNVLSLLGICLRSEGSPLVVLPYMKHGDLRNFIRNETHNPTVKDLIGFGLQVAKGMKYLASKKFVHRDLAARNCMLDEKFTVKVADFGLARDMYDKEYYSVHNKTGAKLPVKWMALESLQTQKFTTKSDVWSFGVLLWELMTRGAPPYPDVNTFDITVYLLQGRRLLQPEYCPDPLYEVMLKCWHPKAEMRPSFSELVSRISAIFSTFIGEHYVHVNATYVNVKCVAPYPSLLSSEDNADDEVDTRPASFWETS
Sequence of Testis-specific serine/threonine-protein kinase 1 (Homo sapiens) (Q9BXA7 whole entry, the tested form may be a part): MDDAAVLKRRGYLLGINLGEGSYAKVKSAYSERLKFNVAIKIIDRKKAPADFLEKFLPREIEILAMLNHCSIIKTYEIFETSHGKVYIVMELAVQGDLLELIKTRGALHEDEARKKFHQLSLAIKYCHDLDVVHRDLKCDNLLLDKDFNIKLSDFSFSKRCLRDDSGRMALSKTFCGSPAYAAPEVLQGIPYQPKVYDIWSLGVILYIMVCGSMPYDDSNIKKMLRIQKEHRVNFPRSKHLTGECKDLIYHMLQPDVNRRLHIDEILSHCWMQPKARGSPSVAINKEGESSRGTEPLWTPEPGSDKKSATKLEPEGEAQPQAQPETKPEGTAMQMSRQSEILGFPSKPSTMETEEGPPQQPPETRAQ

CC(C)(O)CNc1ncc(-c2ccnc(Nc3ccnc(Cl)c3)n2)c(CC2CC2)n1
Activity [1]: 118% | inhibition [2]: inactive | inhibition [3]: inactive | inhibition [4]: inactive | inhibition [5]: inactive | inhibition [6]: inactive | inhibition [7]: inactive | inhibition [8]: inactive | inhibition [9]: inactive | inhibition [10]: inactive | inhibition [11]: inactive | Activity [12]: 70% | inhibition [13]: inactive | Activity [14]: 112% | inhibition [15]: inactive | Activity [16]: 118% | inhibition [17]: inactive | inhibition [18]: inactive | Activity [19]: 101% | inhibition [20]: inactive | inhibition [21]: inactive | inhibition [22]: inactive | inhibition [23]: inactive | Activity [24]: 116%
